The text below walks through data of ChEMBL document CHEMBL1125330, “N-substituted pyrazino[2,3-c][1,2,6]thiadiazine 2,2-dioxides. A new class of diuretics” (J Med Chem, 1992).

Structures are written as SMILES.

What all share (settings): in vivo
Series [1] is filed under the species Rattus norvegicus. The series can be described thus: Mean sodium excretion in rats (Control/Drug treatment value); value 0.41/2.06. The format is ADME, organism-based.
The species named for series [2] is Rattus norvegicus. In words: Mean urinary output in rats (Control/Drug treatment value); value 22.8/35.1. The class given is ADME, organism-based, Urine. In short, it runs like this: (§1)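 Water-loaded male Sprague-Dawley rats (HC/CFY, 175-200 g), eight per group, deprived of food and water 18 h. Single oral gavage of 20-25 mg/kg (some 10 mg/kg) in 1% CMC/0.1% Tween 80, then distilled water 2.5 mL/100 g bw po. Cumulative urine over 6 h in metabolic cages; mean mL/6 h/kg bw vs vehicle group.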

The species named for series [3] is Rattus norvegicus. In words: Mean sodium excretion in rats (Control/Drug treatment value); value 0.44/2.68. The class given is ADME, organism-based.
For series [4], the species on record is Rattus norvegicus. The series can be described thus: Mean urinary output in rats (Control/Drug treatment value); value 26.1/45.7. The class given is ADME, organism-based, Urine. In short, it runs like this:
as §1

In series [1], `CCCN1c2nc(CC)c(C)nc2C(N)=NS1(=O)=O` gave a Na of 5. The same molecule showed a V in series [2] of 1.5.
Turning to `CCCN1c2nc(C)c(C)nc2C(N)=NS1(=O)=O`, the Na in series [3] amounted to 6.1. Besides, in series [4], the V was found to be 1.8.
